# Measured values reported in PubChem BioAssay AID488910 (Broad Institute, 2010).
# Among all 20,000 compounds or so, about 25 (0.1%) were called active. This is one part of a sample in which actives are shown more often than they occur. Unmarked numbers belong to inactive results.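 The calls were made as follows: active = mean replicate protection from cytokine-induced ATP loss at least 50% and at least 75% of replicates each reaching 50%; inconclusive = meets only one of the two criteria, mean or replicate share; inactive = fails both the mean and replicate share criteria.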
# Assay: preservation of ATP in cytokine-treated beta cells – cell-based, ATP luminescence, single point, primary screen (AID 488910)
# Details: INS-1E cytokine-induced death, 48 h, at 10 µM, active compounds read high, normalised: neutral wells 0, positive control 100
# Procedure, shortened: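 Material: INS-1E rat cells; Quantity: 8000 cells/well; Buffer or medium: phenol-red-free RPMI with 5% fetal bovine serum; Probe or stimulus: cytokine cocktail of IFN-γ, TNF-α and IL-1β; Compound dosing: single test concentration per compound, delivered by pin transfer; Incubation: 48 h co-treatment, 10 min post-lysis read; Signal: CellTiter-Glo luminescence.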
row,SMILES,protection from cytokine-induced ATP loss [%]
1,C[C@@H]1CN([C@H](C)CO)C(=O)Cc2cc(NC(=O)Cn3cnnn3)ccc2O[C@H]1CN(C)Cc1ccc(C(F)(F)F)cc1,1.99
2,Cc1noc(C)c1NC(=O)N(C)C[C@@H]1Oc2ccc(NS(=O)(=O)c3ccc(Cl)cc3)cc2C(=O)N([C@@H](C)CO)C[C@H]1C,5.78
3,C[C@@H]1CN([C@@H](C)CO)C(=O)c2cc(NS(=O)(=O)c3ccccc3)ccc2O[C@@H]1CN(C)Cc1ccc(C(=O)O)cc1,5.28
4,Cc1noc(C)c1NC(=O)Nc1ccc2c(c1)CC(=O)N([C@H](C)CO)C[C@@H](C)[C@@H](CN(C)Cc1ccc(C(F)(F)F)cc1)O2,10.5
5,C[C@H]1CN([C@@H](C)CO)C(=O)Cc2cc(NC(=O)NC3CCCCC3)ccc2O[C@@H]1CN(C)Cc1ccc(Oc2ccccc2)cc1,-49.9
6,C[C@H]1CN([C@@H](C)CO)C(=O)Cc2cc(NC(=O)Cn3cnnn3)ccc2O[C@H]1CN(C)Cc1ccc(C(=O)O)cc1,10.1
7,O=C(O)CCCCCC(=O)N/N=C/c1ccco1,17.1
8,C[C@H](CO)N1C[C@H](C)[C@@H](CN(C)S(=O)(=O)c2ccccc2)Oc2c(NC(=O)c3ccc(-c4nccs4)cc3)cccc2C1=O,5.11
9,COC(=O)CCCCCCC(=O)N/N=C/c1cccc(Br)c1,21.3
10,COc1cc(/C=N/NC(=O)CCCCCCC(=O)Nc2ccccc2O)ccc1O,-6.33
11,COc1ccc(S(=O)(=O)Nc2ccc3c(c2)CC(=O)N([C@H](C)CO)C[C@@H](C)[C@@H](CN(C)C(=O)Nc2cccc4ccccc24)O3)cc1,0.838
12,O=C(O)CCCCCCC(=O)N/N=C/c1ccncc1Br,6.66
13,C[C@@H]1CN([C@H](C)CO)C(=O)c2cccc(NC(=O)Nc3ccc4c(c3)OCO4)c2O[C@@H]1CN(C)Cc1ccccc1,-9.92
14,Cc1ccc(S(=O)(=O)N(C)C[C@@H]2Oc3ccc(N(C)C)cc3C(=O)N([C@@H](C)CO)C[C@H]2C)cc1,-1.09
15,C[C@H](CO)N1C[C@H](C)[C@H](CN(C)C(=O)Nc2cccc3ccccc23)Oc2ccc(NS(C)(=O)=O)cc2C1=O,4.67
16,C[C@H]1CN([C@@H](C)CO)C(=O)c2cccc(NC(=O)Nc3ccccc3)c2O[C@H]1CN(C)C(=O)Nc1cccc2ccccc12,6.53
17,Cc1noc(C)c1NC(=O)Nc1ccc2c(c1)C(=O)N([C@@H](C)CO)C[C@H](C)[C@H](CN(C)Cc1ccc(-c3ccccc3)cc1)O2,-3.13
18,Cc1ccc(S(=O)(=O)N(C)C[C@@H]2OCCCC[C@@H](C)Oc3ccc(NS(=O)(=O)c4ccccc4)cc3C(=O)N([C@H](C)CO)C[C@@H]2C)cc1,-4.67
19,C[C@H](CO)N1C[C@H](C)[C@H](CN(C)S(C)(=O)=O)Oc2ccc(NC(=O)Nc3ccc(F)cc3)cc2C1=O,2.55

row,SMILES,protection from cytokine-induced ATP loss [%]
1,C[C@H](CO)N1C[C@H](C)[C@H](CN(C)Cc2ccccc2)Oc2ccc(NC(=O)Cc3ccccc3)cc2C1=O,0.0546
2,Cc1ccc(S(=O)(=O)Nc2ccc3c(c2)C(=O)N([C@@H](C)CO)C[C@H](C)[C@H](CN(C)C(=O)Nc2ccc(C(F)(F)F)cc2)O3)cc1,-7.22
3,C[C@H]1CN([C@@H](C)CO)C(=O)c2cccc(NC(=O)Nc3ccccc3)c2O[C@H]1CN(C)S(=O)(=O)c1ccc(Cl)cc1,-12.7
4,C[C@@H]1CN([C@@H](C)CO)C(=O)c2cccc(NC(=O)Nc3ccc(F)cc3)c2O[C@@H]1CN(C)C(=O)Nc1ccccc1,7.56
5,C[C@@H]1CN([C@@H](C)CO)C(=O)c2cc(NS(=O)(=O)c3ccc(F)cc3)ccc2O[C@@H]1CN(C)C(=O)NC1CCCCC1,-2.78
6,C[C@@H]1CN([C@@H](C)CO)C(=O)c2cc(NC(=O)Cn3cnnn3)ccc2O[C@H]1CN(C)Cc1ccc(C(F)(F)F)cc1,-4.67
7,C[C@@H]1CCCCO[C@H](CN(C)Cc2ccccc2)[C@@H](C)CN([C@H](C)CO)C(=O)c2cc(NC(=O)Cc3ccccc3)ccc2O1,-13
8,COc1ccc(NC(=O)Nc2ccc3c(c2)C(=O)N([C@H](C)CO)C[C@H](C)[C@@H](CN(C)C(=O)NC2CCCCC2)OCCCC[C@@H](C)O3)cc1,14.1
9,C[C@H]1CN([C@@H](C)CO)C(=O)c2cc(NC(=O)Cn3cnnn3)ccc2O[C@H]1CN(C)Cc1ccc(C(=O)O)cc1,1.96
10,C[C@@H]1CN([C@@H](C)CO)C(=O)Cc2cc(NS(=O)(=O)c3cccs3)ccc2O[C@@H]1CN(C)C(=O)Nc1ccc(C(F)(F)F)cc1,-9.39
11,Cc1ccc(S(=O)(=O)N(C)C[C@@H]2Oc3ccc(NC(=O)Nc4ccc5c(c4)OCO5)cc3C(=O)N([C@@H](C)CO)C[C@@H]2C)cc1,20.1
12,Cc1noc(C)c1NC(=O)Nc1ccc2c(c1)C(=O)N([C@H](C)CO)C[C@@H](C)[C@@H](CN(C)Cc1ccccc1)O2,2.87
13,C[C@@H]1CN([C@@H](C)CO)C(=O)c2cc(NC(=O)Nc3cccc4ccccc34)ccc2O[C@@H]1CN(C)C(=O)Nc1cccc2ccccc12,-6.66
14,COc1ccc(S(=O)(=O)Nc2ccc3c(c2)C(=O)N([C@H](C)CO)C[C@@H](C)[C@H](CN(C)S(=O)(=O)c2ccc(C)cc2)O3)cc1,-13.4
15,C[C@H]1CN([C@@H](C)CO)C(=O)c2cccc(NC(=O)Nc3ccc(F)cc3)c2O[C@H]1CN(C)S(=O)(=O)c1cn(C)cn1,5.6
16,CC(C)NC(=O)N(C)C[C@H]1Oc2ccc(NC(=O)Cn3cnnn3)cc2CC(=O)N([C@H](C)CO)C[C@H]1C,-1.35
17,C[C@H]1CN([C@@H](C)CO)C(=O)c2cccc(NC(=O)NC3CCCCC3)c2O[C@H]1CN(C)CC1CCCCC1,-14.4
18,Cc1noc(C)c1S(=O)(=O)Nc1ccc2c(c1)C(=O)N([C@@H](C)CO)C[C@@H](C)[C@H](CN(C)Cc1ccc(-c3ccccc3)cc1)O2,-8.15
19,C[C@@H]1CN([C@H](C)CO)C(=O)c2cccc(NS(=O)(=O)c3ccc(Cl)cc3)c2O[C@H]1CN(C)Cc1ccc(C(F)(F)F)cc1,6.19

row,SMILES,protection from cytokine-induced ATP loss [%]
1,C[C@@H]1CN([C@@H](C)CO)C(=O)c2cccc(NC(=O)Nc3cccc4ccccc34)c2O[C@@H]1CN(C)CC1CC1,2.15
2,C[C@@H]1CN([C@@H](C)CO)C(=O)c2cc(NC(=O)CCN3CCOCC3)ccc2O[C@@H]1CN(C)S(=O)(=O)c1ccccc1,8.45
3,Cc1noc(C)c1NC(=O)N(C)C[C@H]1Oc2c(NS(=O)(=O)c3cccs3)cccc2C(=O)N([C@@H](C)CO)C[C@@H]1C,3.62
4,C[C@H](CO)N1C[C@H](C)[C@H](CN(C)Cc2ccc3c(c2)OCO3)Oc2c(NC(=O)NC3CCCCC3)cccc2C1=O,-16.1
5,COc1ccc(S(=O)(=O)Nc2ccc3c(c2)CC(=O)N([C@@H](C)CO)C[C@@H](C)[C@@H](CN(C)C(=O)Nc2c(C)noc2C)O3)cc1,9.17
6,COc1ccc(NC(=O)Nc2ccc3c(c2)C(=O)N([C@H](C)CO)C[C@H](C)[C@@H](CN(C)C(=O)Nc2ccc4c(c2)OCO4)O3)cc1,3.11
7,C[C@@H]1CN([C@H](C)CO)C(=O)Cc2cc(NC(=O)Cn3cnnn3)ccc2O[C@H]1CN(C)Cc1ccc(Cl)c(Cl)c1,4.05
8,CC(C)NC(=O)Nc1ccc2c(c1)C(=O)N([C@@H](C)CO)C[C@@H](C)[C@H](CN(C)Cc1ccc(Cl)c(Cl)c1)O2,-9.43
9,Cc1noc(C)c1NC(=O)N(C)C[C@@H]1Oc2ccc(NS(C)(=O)=O)cc2C(=O)N([C@@H](C)CO)C[C@@H]1C,1.81
10,C[C@H]1CN([C@@H](C)CO)C(=O)Cc2cc(NC(=O)Cn3cnnn3)ccc2O[C@@H]1CN(C)Cc1ccc(-c2ccccc2)cc1,5.19
11,C[C@@H]1CN([C@H](C)CO)C(=O)c2cccc(NC(=O)C3CCCCC3)c2O[C@@H]1CN(C)C(=O)NC1CCCCC1,6.03
12,CNC[C@H]1Oc2ccc(NC(=O)C3CCCCC3)cc2C(=O)N([C@H](C)CO)C[C@@H]1C,1.62
13,C[C@@H]1CN([C@H](C)CO)C(=O)c2cccc(NS(=O)(=O)c3ccc(F)cc3)c2O[C@@H]1CN(C)C(=O)Nc1ccc(C(F)(F)F)cc1,-38
14,C[C@H](CO)N1C[C@H](C)[C@H](CN(C)Cc2ccccc2)Oc2ccc(NC(=O)CCCCCC(=O)Nc3ccccc3N)cc2C1=O,-0.781
15,Cc1ccc(S(=O)(=O)Nc2ccc3c(c2)C(=O)N([C@@H](C)CO)C[C@@H](C)[C@H](CN(C)Cc2ccc(C(=O)O)cc2)O3)cc1,3.07
16,CC(C)NC(=O)Nc1cccc2c1O[C@H](CN(C)S(=O)(=O)c1cccs1)[C@@H](C)CN([C@H](C)CO)C2=O,5.81
17,Cc1ccc(S(=O)(=O)N(C)C[C@@H]2Oc3c(NC(=O)Nc4ccc(F)cc4)cccc3C(=O)N([C@H](C)CO)C[C@H]2C)cc1,40.9
18,Cc1ccc(S(=O)(=O)Nc2ccc3c(c2)CC(=O)N([C@H](C)CO)C[C@@H](C)[C@H](CN(C)S(=O)(=O)c2c(C)noc2C)O3)cc1,3.93
